This is an account of results in ChEMBL document CHEMBL4130405, “Iridoid Glycosides from the Twigs of Sambucus williamsii var. coreana and Their Biological Activities” (J Nat Prod, 2017).

The test system of the first data set is A549. Description: Cytotoxicity against human A549 cells after 48 hrs by SRB assay. The format is functional, cell-based. Particulars: A549, 48 h. The method in brief: (§1)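 Cells from ATCC were seeded and left 24 h at 37 °C under 5% CO2. Attached cells were then exposed for 48 h to serial dilutions of 30, 10, 3, 1, 0.3 and 0.1 μM. Cells were fixed with cold 10% TCA at 4 °C for 1 h and stained with 0.4% SRB for 30 min at room temperature. Dye was solubilized in 10 mM Tris base (pH 10.5) and absorbance read at 520 nm. Etoposide served as positive control. IC50 is the mean ± SD of three independent experiments.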
Molecule `CC(C)CC(=O)O[C@@H]1OC=C(CO[C@@H]2O[C@H](CO)[C@@H](O)[C@H](O)[C@H]2OC(=O)/C=C\c2ccc(O)cc2)[C@H]2CC[C@](O)(CO)[C@@H]12` showed an IC50 of over 10 µM.

Molecule `CC(=O)OC[C@@]1(O)CC[C@@H]2C(CO[C@@H]3O[C@H](CO)[C@@H](O)[C@H](O)[C@H]3OC(=O)/C=C\c3ccc(O)cc3)=CO[C@@H](OC(=O)CC(C)C)[C@@H]21` came in with an IC50 of over 10 µM.

As for `C=C1[C@@H]2O[C@@H](OC)[C@@H]3[C@@H](O2)[C@@H](O)C[C@H]13`, the IC50 was over 10 µM.

Take `C=C1[C@@H]2O[C@@H](OC)[C@@H]3[C@H](CC[C@H]13)O2`: the IC50 is over 10 µM.

`CC(C)CC(=O)O[C@@H]1OC=C(CO[C@@H]2O[C@H](CO)[C@@H](O)[C@H](O)[C@H]2OC(=O)/C=C/c2ccc(O)cc2)[C@H]2CC[C@](O)(CO)[C@@H]12` registered an IC50 of over 10 µM.

In a further data set the test system is SK-OV-3. As to the kind of experiment: Cytotoxicity against human SKOV3 cells after 48 hrs by SRB assay. Format: functional, cell-based. Particulars: SK-OV-3, 48 h. The method in brief: as §1
For orientation: The SRB assay estimates cell density from bound dye.
With `CC(C)CC(=O)O[C@@H]1OC=C(CO[C@@H]2O[C@H](CO)[C@@H](O)[C@H](O)[C@H]2OC(=O)/C=C\c2ccc(O)cc2)[C@H]2CC[C@](O)(CO)[C@@H]12`, the IC50 is over 10 µM.

Take `CC(=O)OC[C@@]1(O)CC[C@@H]2C(CO[C@@H]3O[C@H](CO)[C@@H](O)[C@H](O)[C@H]3OC(=O)/C=C\c3ccc(O)cc3)=CO[C@@H](OC(=O)CC(C)C)[C@@H]21`: the IC50 was found to be 7.5 µM.

The molecule `C=C1[C@@H]2O[C@@H](OC)[C@@H]3[C@@H](O2)[C@@H](O)C[C@H]13` returned an IC50 of over 10 µM.

Take `C=C1[C@@H]2O[C@@H](OC)[C@@H]3[C@H](CC[C@H]13)O2`: the IC50 is over 10 µM.

Consider `CC(C)CC(=O)O[C@@H]1OC=C(CO[C@@H]2O[C@H](CO)[C@@H](O)[C@H](O)[C@H]2OC(=O)/C=C/c2ccc(O)cc2)[C@H]2CC[C@](O)(CO)[C@@H]12`, for which the IC50 is over 10 µM.

For a further data set, the system named is SK-MEL-2. As to the kind of experiment: Cytotoxicity against human SK-MEL-2 cells after 48 hrs by SRB assay. Format: functional, cell-based. The note with it: SK-MEL-2, 48 h. Summed up:
as §1
The molecule `CC(C)CC(=O)O[C@@H]1OC=C(CO[C@@H]2O[C@H](CO)[C@@H](O)[C@H](O)[C@H]2OC(=O)/C=C\c2ccc(O)cc2)[C@H]2CC[C@](O)(CO)[C@@H]12` yielded an IC50 of 8.4 µM.

Regarding `CC(=O)OC[C@@]1(O)CC[C@@H]2C(CO[C@@H]3O[C@H](CO)[C@@H](O)[C@H](O)[C@H]3OC(=O)/C=C\c3ccc(O)cc3)=CO[C@@H](OC(=O)CC(C)C)[C@@H]21`, the IC50 was 5.2 µM.

Molecule `C=C1[C@@H]2O[C@@H](OC)[C@@H]3[C@@H](O2)[C@@H](O)C[C@H]13` came in with an IC50 of over 10 µM.

`C=C1[C@@H]2O[C@@H](OC)[C@@H]3[C@H](CC[C@H]13)O2` showed an IC50 of over 10 µM.

`CC(C)CC(=O)O[C@@H]1OC=C(CO[C@@H]2O[C@H](CO)[C@@H](O)[C@H](O)[C@H]2OC(=O)/C=C/c2ccc(O)cc2)[C@H]2CC[C@](O)(CO)[C@@H]12`: the IC50 is over 10 µM.

In a further data set the test system is BT-549. As to the kind of experiment: Cytotoxicity against human BT549 cells after 48 hrs by SRB assay. Format: functional, cell-based. Particulars: BT-549, 48 h. Summed up:
as §1
The molecule `CC(C)CC(=O)O[C@@H]1OC=C(CO[C@@H]2O[C@H](CO)[C@@H](O)[C@H](O)[C@H]2OC(=O)/C=C\c2ccc(O)cc2)[C@H]2CC[C@](O)(CO)[C@@H]12` gave an IC50 of 8.7 µM.

For `CC(=O)OC[C@@]1(O)CC[C@@H]2C(CO[C@@H]3O[C@H](CO)[C@@H](O)[C@H](O)[C@H]3OC(=O)/C=C\c3ccc(O)cc3)=CO[C@@H](OC(=O)CC(C)C)[C@@H]21`, half-maximal inhibition (IC50) required 4 µM.

Regarding `C=C1[C@@H]2O[C@@H](OC)[C@@H]3[C@@H](O2)[C@@H](O)C[C@H]13`, the IC50 is over 10 µM.

For the molecule `C=C1[C@@H]2O[C@@H](OC)[C@@H]3[C@H](CC[C@H]13)O2`, the IC50 is over 10 µM.

For the molecule `CC(C)CC(=O)O[C@@H]1OC=C(CO[C@@H]2O[C@H](CO)[C@@H](O)[C@H](O)[C@H]2OC(=O)/C=C/c2ccc(O)cc2)[C@H]2CC[C@](O)(CO)[C@@H]12`, the IC50 was over 10 µM.

Another data set deals with BV-2. As to the kind of experiment: Antineuroinflammatory activity in mouse BV2 cells assessed as inhibition of LPS-induced nitric oxide production pretreated for 30 mins followed by LPS-stimulation after 24 hrs by Griess assay. The format is functional, cell-based.
Settings: not given
The method in brief: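 BV-2 microglia were pretreated with compound for 30 min, then stimulated with LPS (100 ng/mL) for 24 h. Nitrite in the supernatant was mixed with an equal volume of Griess reagent (1% sulfanilamide, 0.1% naphthylethylenediamine in 5% phosphoric acid) for 10 min and read at 570 nm. Values were quantified against a sodium nitrite standard curve. L-NMMA served as positive control. IC50 is the concentration giving 50% inhibition of NO production; three independent experiments.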
A general note: Nitrite, measured by Griess reagent, commonly stands in for NO production.
For the molecule `CC(C)CC(=O)O[C@@H]1OC=C(CO[C@@H]2O[C@H](CO)[C@@H](O)[C@H](O)[C@H]2OC(=O)/C=C\c2ccc(O)cc2)[C@H]2CC[C@](O)(CO)[C@@H]12`, the IC50 was 0.9 to 0.95 µM.

`CC(=O)OC[C@@]1(O)CC[C@@H]2C(CO[C@@H]3O[C@H](CO)[C@@H](O)[C@H](O)[C@H]3OC(=O)/C=C\c3ccc(O)cc3)=CO[C@@H](OC(=O)CC(C)C)[C@@H]21`: the IC50 lay within 1.2 to 1.22 µM.

In the case of `C=C1[C@@H]2O[C@@H](OC)[C@@H]3[C@@H](O2)[C@@H](O)C[C@H]13`, the IC50 came out at 110 µM.

Consider `C=C1[C@@H]2O[C@@H](OC)[C@@H]3[C@H](CC[C@H]13)O2`, for which the IC50 is 94.2 µM.

In the case of `CC(C)CC(=O)O[C@@H]1OC=C(CO[C@@H]2O[C@H](CO)[C@@H](O)[C@H](O)[C@H]2OC(=O)/C=C/c2ccc(O)cc2)[C@H]2CC[C@](O)(CO)[C@@H]12`, the IC50 was 45.5 µM.

Tested on in another data set: not listed separately
As to the kind of experiment: Cytotoxicity against mouse BV2 cells assessed as cell viability at 20 uM by MTT assay relative to control. The format is cell-based, BV-2. Particulars: read-out: Activity. The method in brief:
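Viability of LPS-activated BV-2 cells was measured after 24 h treatment with 20 μM compound. Read-out was MTT, expressed as percent. Values are means ± SD of three independent experiments.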
On the technique in general: Formazan colour is commonly taken as a measure of viable cells.
On to `CC(C)CC(=O)O[C@@H]1OC=C(CO[C@@H]2O[C@H](CO)[C@@H](O)[C@H](O)[C@H]2OC(=O)/C=C\c2ccc(O)cc2)[C@H]2CC[C@](O)(CO)[C@@H]12`, for which the viability at 20 µM was determined as 103%.

In the case of `CC(=O)OC[C@@]1(O)CC[C@@H]2C(CO[C@@H]3O[C@H](CO)[C@@H](O)[C@H](O)[C@H]3OC(=O)/C=C\c3ccc(O)cc3)=CO[C@@H](OC(=O)CC(C)C)[C@@H]21`, the viability at 20 µM was 130%.

Consider `C=C1[C@@H]2O[C@@H](OC)[C@@H]3[C@@H](O2)[C@@H](O)C[C@H]13`, for which the viability at 20 µM is 36%.

With `C=C1[C@@H]2O[C@@H](OC)[C@@H]3[C@H](CC[C@H]13)O2`, the viability at 20 µM was 104%.

As to `CC(C)CC(=O)O[C@@H]1OC=C(CO[C@@H]2O[C@H](CO)[C@@H](O)[C@H](O)[C@H]2OC(=O)/C=C/c2ccc(O)cc2)[C@H]2CC[C@](O)(CO)[C@@H]12`, the viability at 20 µM is 102%.

The test system of a further data set is C6. Description: Induction of NGF secretion in rat C6 cells at 20 uM after 24 hrs by ELISA relative to control. The format is functional.
Settings: not given
The method in brief: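 C6 glioma cells were seeded at 1 × 10^5 cells/well in DMEM with 10% FBS. After 24 h, cells were exposed to 20 μM compound in DMEM with 2% FBS for 24 h. NGF secreted into the conditioned medium was measured by ELISA as percent of untreated control (100%). 6-Shogaol served as positive control. Data are mean ± SD of three independent experiments in triplicate.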
On to `CC(C)CC(=O)O[C@@H]1OC=C(CO[C@@H]2O[C@H](CO)[C@@H](O)[C@H](O)[C@H]2OC(=O)/C=C\c2ccc(O)cc2)[C@H]2CC[C@](O)(CO)[C@@H]12`, for which the Activity is listed as 147%.

Molecule `CC(=O)OC[C@@]1(O)CC[C@@H]2C(CO[C@@H]3O[C@H](CO)[C@@H](O)[C@H](O)[C@H]3OC(=O)/C=C\c3ccc(O)cc3)=CO[C@@H](OC(=O)CC(C)C)[C@@H]21` yielded an Activity of 134.1%.

In turn, `C=C1[C@@H]2O[C@@H](OC)[C@@H]3[C@@H](O2)[C@@H](O)C[C@H]13` yielded an Activity of 152.6%.

`C=C1[C@@H]2O[C@@H](OC)[C@@H]3[C@H](CC[C@H]13)O2` gave an Activity of 133.4%.

`CC(C)CC(=O)O[C@@H]1OC=C(CO[C@@H]2O[C@H](CO)[C@@H](O)[C@H](O)[C@H]2OC(=O)/C=C/c2ccc(O)cc2)[C@H]2CC[C@](O)(CO)[C@@H]12` gave an Activity of 130.4%.

Tested on in another data set: not listed separately
Description: Cytotoxicity against rat C6 cells assessed as cell viability at 20 uM after 24 hrs by MTT assay relative to control. Particulars: read-out: Activity. Format: cell-based. The method in brief: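 C6 glioma cells were kept in DMEM with 10% FBS and seeded at 1 × 10^5 cells/well. After 24 h, cells were treated with 20 μM compound in DMEM with 2% FBS for 24 h. MTT reagent was added for 1 h at 37 °C, formazan dissolved in DMSO and absorbance read at 570 nm. Results are percent, mean ± SD of three independent experiments.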
For `CC(C)CC(=O)O[C@@H]1OC=C(CO[C@@H]2O[C@H](CO)[C@@H](O)[C@H](O)[C@H]2OC(=O)/C=C\c2ccc(O)cc2)[C@H]2CC[C@](O)(CO)[C@@H]12`, the viability at 24 h, 20 µM is 102%.

Consider `CC(=O)OC[C@@]1(O)CC[C@@H]2C(CO[C@@H]3O[C@H](CO)[C@@H](O)[C@H](O)[C@H]3OC(=O)/C=C\c3ccc(O)cc3)=CO[C@@H](OC(=O)CC(C)C)[C@@H]21`, for which the viability at 24 h, 20 µM was found to be 104%.

For `C=C1[C@@H]2O[C@@H](OC)[C@@H]3[C@@H](O2)[C@@H](O)C[C@H]13`, the viability at 24 h, 20 µM amounted to 111%.

As to `C=C1[C@@H]2O[C@@H](OC)[C@@H]3[C@H](CC[C@H]13)O2`, the viability at 24 h, 20 µM amounted to 106%.

In the case of `CC(C)CC(=O)O[C@@H]1OC=C(CO[C@@H]2O[C@H](CO)[C@@H](O)[C@H](O)[C@H]2OC(=O)/C=C/c2ccc(O)cc2)[C@H]2CC[C@](O)(CO)[C@@H]12`, the viability at 24 h, 20 µM is 115%.

One may read the IC50 as the concentration needed to halve the response being measured.
